Reference: ChEMBL document CHEMBL3085714 (J Med Chem, 2013)

Experiments:
[1] = biological target: T1, Mitogen-activated protein kinase 14 (Homo sapiens, UniProt Q16539); test: Competitive inhibition of p38alpha MAP kinase (unknown origin) in presence of 100 uM ATP
[2] = biological target: T1, Mitogen-activated protein kinase 14; test: Inhibition of p38alpha MAP kinase in human whole blood assessed as inhibition of LPS-induced TNFalpha release by ELISA
[3] = biological target: T1, Mitogen-activated protein kinase 14; test: Inhibition of p38alpha MAP kinase in human whole blood assessed as inhibition of LPS-induced TNFalpha release at 100 uM by ELISA
[4] = Metabolic stability in human/rat liver microsomes at 1 mg/ml after 180 mins by LC/MS analysis; format: ADME, Microsome; conditions: read-out: Stability
How it was run: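 Rat and human liver microsomes were incubated with microsomal protein standardized to 1 mg/mL. Aliquots were withdrawn immediately after reaction start and at 10, 20, 40, 60, 120 and 180 min, then analysed by LC-MS.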

Mus musculus [5] = organism: Mus musculus; test: Metabolic stability in C57BL/6 mouse assessed as M-603 metabolite level in blood after 72 hrs by LC-MS/MS analysis; format: ADME, organism-based
Mus musculus [6] = organism: Mus musculus; test: Metabolic stability in C57BL/6 mouse assessed as M-732 metabolite level in blood after 72 hrs by LC-MS/MS analysis; format: ADME, organism-based
Mus musculus [7] = test: Half life in C57BL/6 mouse at 10 mg/kg, po; format: ADME, organism-based; design: dose 10 mg/kg, route oral; conditions: in vivo
How it was run: (§1)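 Male Black 6 C57 mice were dosed orally at 10 mg/kg. Plasma was sampled for up to 72 h postdose. Parent drug was quantified by LC-MS/MS after derivatization with 4-pyridinylboronic acid (70 °C, 40 min). Parameters came from noncompartmental analysis of mean plasma concentration–time profiles.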

Mus musculus [8] = test: Terminal elimination rate in C57BL/6 mouse at 10 mg/kg, po; format: ADME, organism-based; design: dose 10 mg/kg, route oral; conditions: in vivo
[9] = Cmax in C57BL/6 mouse at 10 mg/kg, po; format: ADME, organism-based; design: dose 10 mg/kg, route oral; conditions: in vivo; how it was run: as §1
[10] = Tmax in C57BL/6 mouse at 10 mg/kg, po; format: ADME, organism-based; design: dose 10 mg/kg, route oral; conditions: in vivo
Mus musculus [11] = organism: Mus musculus; test: Metabolic stability in C57BL/6 mouse assessed as M-734 metabolite level in blood after 72 hrs by LC-MS/MS analysis; format: ADME, organism-based
Mus musculus [12] = organism: Mus musculus; test: Metabolic stability in C57BL/6 mouse assessed as M-605 metabolite level in blood after 72 hrs by LC-MS/MS analysis; format: ADME, organism-based
[13] = AUC (0 to infinity) in C57BL/6 mouse at 10 mg/kg, po; format: ADME, organism-based; design: time infinity, dose 10 mg/kg, route oral; conditions: plasma; how it was run: as §1
[14] = AUC (0 to t) in C57BL/6 mouse at 10 mg/kg, po; format: ADME, organism-based; design: dose 10 mg/kg, route oral; conditions: plasma; how it was run: as §1

T1 sequence (Q16539 whole entry): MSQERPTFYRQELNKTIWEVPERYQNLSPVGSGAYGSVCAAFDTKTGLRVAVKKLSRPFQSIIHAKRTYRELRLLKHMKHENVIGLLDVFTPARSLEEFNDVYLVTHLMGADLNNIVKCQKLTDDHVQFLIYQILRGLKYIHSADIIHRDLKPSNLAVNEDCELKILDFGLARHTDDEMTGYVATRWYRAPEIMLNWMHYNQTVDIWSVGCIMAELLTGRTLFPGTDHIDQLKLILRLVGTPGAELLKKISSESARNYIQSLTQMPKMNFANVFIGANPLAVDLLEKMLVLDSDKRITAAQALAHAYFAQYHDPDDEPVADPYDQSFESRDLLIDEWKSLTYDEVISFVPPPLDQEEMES

SMILES	IC50 [1] [nM]	IC50 [2] [nM]	also measured
CC1(C)OC[C@@H](CCOc2ccc3c(c2)COc2cc(Nc4ccc(F)cc4F)ccc2C3=O)O1	516		
O=C(Nc1ccc(F)c(Nc2ccc3c(c2)OCc2ccc(OCCN4CCOCC4)cc2C3=O)c1)c1ccccc1	3	1560	
O=C1c2ccc(Nc3ccc(F)cc3F)cc2OCc2c(OCCC3CCOCC3)cccc21	571		
COc1cccc2c1COc1cc(Nc3ccc(F)cc3F)ccc1C2=O	63		inhibition [3]: 44.7%
Nc1ccc2c(c1)C(=O)c1ccc(Nc3ccc(F)cc3)cc1OC2	103	5700	
CC1(C)OC[C@H](COc2cccc3c2COc2cc(Nc4ccc(F)cc4F)ccc2C3=O)O1	481		inhibition [3]: 42.4%
O=C1c2ccc(Nc3ccc(F)cc3F)cc2CCc2ccc(O)cc21	49	1250	remaining at 3 h [4]: 70%
O=C1c2cc(NCCN3CCOCC3)ccc2COc2cc(Oc3ccc(F)cc3F)ccc21	819		
Nc1ccc2c(c1)C(=O)c1ccc(Oc3ccc(F)cc3F)cc1OC2	763		
Nc1ccc2c(c1)C(=O)c1ccc(Nc3cc(F)c(F)cc3F)cc1OC2	74	7810	
CC1(C)OC[C@@H](COc2cccc3c2COc2cc(Nc4ccc(F)cc4F)ccc2C3=O)O1	563		inhibition [3]: 48.6%
CC1(C)OC[C@@H](COc2ccc3c(c2)COc2cc(Nc4ccc(F)cc4F)ccc2C3=O)O1	665	91200	
Nc1cccc(Nc2ccc3c(c2)OCc2ccc(OCCN4CCOCC4)cc2C3=O)c1	146	684	
COc1cccc2c1COc1cc(Nc3ccccc3N)ccc1C2=O	94		
O=c1c2ccccc2ccc2cc(Nc3ccc(F)cc3F)ccc12	4200		
O=C1c2cc(OC[C@H](O)CO)ccc2COc2cc(Nc3ccc(F)cc3F)ccc21	14	233	Stability (Mus musculus [5]): Unstable; Stability (Mus musculus [6]): Unstable; t1/2 (Mus musculus [7]): 3.95 h; Kel (Mus musculus [8]): 0.0243 h⁻¹; Cmax [9]: 627 ng/mL; Tmax [10]: 1 h; Stability (Mus musculus [11]): Unstable; Stability (Mus musculus [12]): Unstable; AUC(0-inf) [13]: 6990 ng·h/mL; AUC(0-t) [14]: 6590 ng·h/mL

SMILES	IC50 [1] [nM]	IC50 [2] [nM]	also measured
O=C1c2ccc(Nc3ccc(F)cc3F)cc2CCc2ccc(OC[C@@H](O)CO)cc21			remaining at 3 h [4]: 100%
Nc1cc(F)ccc1Nc1ccc2c(c1)OCc1c(OCCN3CCOCC3)cccc1C2=O	72		inhibition [3]: 38.8%
O=C1c2cc(OC[C@@H](O)CO)ccc2COc2cc(Nc3ccc(F)cc3F)ccc21	61	591	
Cc1cc(F)c(NC(=O)c2ccsc2)cc1Nc1ccc2c(c1)OCc1ccc(OC[C@H]3COC(C)(C)O3)cc1C2=O	1.8	287	
CCN(CC)CCOc1ccc2c(c1)C(=O)c1ccc(Nc3ccc(F)cc3F)cc1OC2	101	1060	
COc1ccc2c(c1)COc1cc(Nc3ccccc3N)ccc1C2=O	132	71800	
CC(=O)OCCOc1ccc2c(c1)C(=O)c1ccc(Nc3ccc(F)cc3F)cc1OC2	22		
O=C1c2cc(NCCN3CCOCC3)ccc2COc2cc(Nc3ccc(F)cc3F)ccc21	28	1100	
Cc1cc(F)c(NC(=O)c2ccsc2)cc1Nc1ccc2c(c1)OCc1ccc(OCCN3CCOCC3)cc1C2=O	1.7	148	
Cc1ccccc1Nc1ccc2c(c1)OCc1cc(OCCN3CCOCC3)ccc1C2=O	85		inhibition [3]: 30.3%
Cc1cc(F)ccc1Nc1ccc2c(c1)OCc1cc(OCCN3CCOCC3)ccc1C2=O	160		
O=C1c2ccc(OCC[C@@H](O)CO)cc2COc2cc(Nc3ccc(F)cc3F)ccc21	21	37900	
CC1(C)OC[C@H](COc2ccc3c(c2)C(=O)c2ccc(Nc4ccc(F)cc4F)cc2OC3)O1	48	1300	
Nc1cccc(Nc2ccc3c(c2)OCc2ccc(N)cc2C3=O)c1	651	2430	
O=C1c2cc(OCCN3CCOCC3)ccc2COc2cc(Nc3ccc(F)cc3F)ccc21	21	429	
COc1cccc2c1COc1cc(Nc3ccc(F)cc3N)ccc1C2=O	87		
